ABCG2 block: inhibitors of human ABCG2 transporter, ABCB1 counter-screen | actives 0.1% (n = 190,000) | IgMXP3 cells, JC-1 efflux, flow cytometry | inhibition, % at 6.6 µM | AID 1325;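 active = inhibition above 80%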;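 note: 0% = DMSO and 100% = nicardipine control wells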
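Read-out basis: Efflux inhibition in percent versus controls | Test system: ABCG2 IgMXP3 and barcoded ABCB1 CCRF-Adr cell mix | Quantity: 3 million cells/mL in well | Schedule: 10 min at 25 °C | Control set: Nicardipine as high control, DMSO as low control | Reagent: JC-1 as fluorescent efflux pump substrate | Signal: Flow cytometry of retained JC-1 fluorescence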
ABCB1 block: inhibitors of human ABCB1 transporter, ABCG2 counter-screen; P08183; CCRF-Adr cells, JC-1 efflux, flow cytometry; inhibition, % at 6.6 µM; actives 0.067% (n = 190,000); AID 1326; in the data active = inhibition above about 40%;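 note: 0% = vehicle and 100% = reference inhibitor; higher value means more JC-1 retained so stronger ABCB1 efflux block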
NCF1 inh: p47phox (human) inhibition; P14598; p47phox/p22phox peptide binding, fluorescence polarization, 2 h; inhibition, % at 24.7 µM; actives 0.53% (n = 220,000); AID 1274;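 active = inhibition above about 30%, limit read from the data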;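 note: 0% = p47phox with labelled peptide and 100% = labelled peptide alone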
Target sequence (P14598 whole entry, looked up): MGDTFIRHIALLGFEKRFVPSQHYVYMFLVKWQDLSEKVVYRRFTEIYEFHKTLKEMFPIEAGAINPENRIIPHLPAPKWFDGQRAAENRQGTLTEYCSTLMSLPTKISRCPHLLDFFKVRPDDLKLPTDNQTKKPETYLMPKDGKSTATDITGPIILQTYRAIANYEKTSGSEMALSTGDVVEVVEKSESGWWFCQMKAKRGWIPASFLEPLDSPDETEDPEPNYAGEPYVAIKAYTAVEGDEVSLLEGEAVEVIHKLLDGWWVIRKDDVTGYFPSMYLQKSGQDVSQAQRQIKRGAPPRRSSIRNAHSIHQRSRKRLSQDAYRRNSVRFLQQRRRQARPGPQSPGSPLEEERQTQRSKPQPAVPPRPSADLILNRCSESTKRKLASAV
PKD1 kinase inh: inhibitors of human PKD1 kinase | Q15139 | PKD1 kinase fluorescence polarization assay | inhibition, % (no concentration beside the values) | actives 0.056% (n = 200,000) | AID 797; in the data active = inhibition above about 50%
PHOSPHO1 inh: PHOSPHO1 (human) inhibition; Q8TCT1; recombinant PHOSPHO1, absorbance phosphatase assay; inhibition, % at 13.3 µM; actives 1.1% (n = 290,000); in the data active = inhibition above about 60%
Target sequence (Q8TCT1 whole entry, looked up): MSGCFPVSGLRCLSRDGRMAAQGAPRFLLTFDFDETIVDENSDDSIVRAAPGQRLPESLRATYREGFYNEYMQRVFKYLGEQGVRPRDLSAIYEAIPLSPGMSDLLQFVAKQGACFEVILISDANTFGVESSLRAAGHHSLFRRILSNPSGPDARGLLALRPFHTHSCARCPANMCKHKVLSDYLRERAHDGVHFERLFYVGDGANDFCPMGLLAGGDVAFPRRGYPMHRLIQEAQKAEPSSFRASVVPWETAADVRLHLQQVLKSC
HSV augment: HSV replication enhancement. HSV replication augmentation in cells, fold increase. maximum fold increase. actives 0.005% (n = 220,000); in the data active = maximum fold increase above about 1.5; inconclusive = no clear call, values can overlap the other calls; tested in PC3 cells
ABCB1 confirm: confirmation of human ABCB1 transporter inhibitors, ABCG2 counter-screen; shares compounds with ABCG2 block; CCRF-Adr cells, JC-1 efflux, flow cytometry; inhibition, % at 6.6 µM; actives 7% (n = 270); AID 1451;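 active = inhibition of pump activity above 50%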;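 note: 0% = DMSO and 100% = nicardipine full pump inhibition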
ABCG2 confirm: confirmation of human ABCG2 transporter inhibitors, ABCB1 counter-screen; shares compounds with ABCG2 block; IgMXP3 cells, JC-1 efflux, flow cytometry; inhibition, % at 6.6 µM; actives 6% (n = 270); AID 1453;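 active = inhibition above 50%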;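 note: 0% = DMSO wells and 100% = nicardipine pump inhibitor wells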
IgMXP3 autofluor: IgMXP3 autofluorescence flag for ABCG2 confirmation. shares compounds with ABCG2 block. IgMXP3 cells, compound autofluorescence 488/530 nm, flow; active compounds read high. fluorescence at 6.6 µM. actives 30% (n = 270);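 active = fluorescence in ABCG2-expressing cells above the plate's control-well mean plus 3 SD, cut at about 15 in these data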;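 note: median cell fluorescence with compound minus that of DMSO-treated control cells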
CCRF autofluor: CCRF-Adr autofluorescence flag for ABCB1 confirmation | CCRF-Adr cells, compound autofluorescence 488/530 nm, flow cytometry; active compounds read high | fluorescence at 6.6 µM | shares compounds with ABCG2 block | actives 30% (n = 270);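 active = fluorescence beyond the plate control mean plus 3 SD, with a fluorescence-to-maximum score over 2, cut at about 25 in these data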
* marks the source's active call; other numbers are inactive results; i = inactive; ? = inconclusive; / = no result given; + = active, no number. Compounds with a hit are over-represented: about 1.6% of the library has one in this group of screens.

SMILES | ABCG2 block | ABCB1 block | NCF1 inh | PKD1 kinase inh | PHOSPHO1 inh | HSV augment | ABCB1 confirm | ABCG2 confirm | IgMXP3 autofluor | CCRF autofluor
CCOC(=O)c1ccc(NC(=O)c2c(Cl)cc(C)nc2C)cc1 | / | / | / | / | 40.1 | / | / | / | / | /
O=S(=O)(c1ccc(Br)cc1)N1CCN(c2cc(-c3ccccc3)nc3ncnn23)CC1 | 52.2 | 59.9* | -4.5 | -10.9 | 1.0 | i | 36.9 | 23.0 | 3.51 | 7.16
O=C(O)c1c(NC(=O)N2CCOCC2)sc2c1CCCC2 | / | / | / | / | 19.9 | / | / | / | / | /
CC1=NN(c2ccc([N+](=O)[O-])cc2)C(=O)/C1=C\N(C)C | 80.4 | 6.2 | -3.3 | -2.1 | 0.6 | i | 9.9 | 38.4 | -0.09 | -0.59
CC(=O)Nc1cc(Br)ccc1O | 4.2 | -0.1 | 1.8 | 5.1 | 6.4 | i | / | / | / | /
CN(C)c1ccc(P(=O)(Nc2cccc(C(F)(F)F)c2)N2CCOCC2)c(NC(=O)c2cccs2)c1 (stereo not drawn) | 19.1 | 50.7* | -20.4 | -9.3 | 4.4 | i | 74.7* | 26.4 | -2.19 | -4.64
COC(=O)c1cc(NC(=O)c2ccccc2)c(=O)oc1/C=C/Nc1ccc(Oc2ccccc2)cc1 | 116.4* | 126.9* | -231.7 | -8.6 | 53.2 | ? | 91.4* | -34.0 | 207* | 339*
CNC(=O)C1CC(=O)N(c2ccc(OCC(=O)NCc3ccccc3)cc2)C1 (stereo not drawn) | / | / | / | / | -21.7 | / | / | / | / | /
COc1ccc(N2C(=O)C(CC(N)=O)N(NC(=O)c3cccc(OC)c3)C2=S)cc1 (stereo not drawn) | 2.9 | -0.3 | -3.9 | -0.7 | -2.0 | i | / | / | / | /
COc1ccc(N(CC(=O)N2CCc3ccccc3C2)S(C)(=O)=O)cc1Cl | / | / | / | / | -1.3 | / | / | / | / | /
COc1ccc(CCNc2cc(N3CCN(C(=O)c4ccc(C)cc4)CC3)ccc2[N+](=O)[O-])cc1OC | 22.4 | 36.6 | -9.0 | 0.4 | -9.4 | i | 26.2 | 33.7 | -1.99 | -0.84
Cn1c(=O)c2ccccc2n(Cc2cccc(F)c2)c1=O | / | / | / | / | 4.2 | / | / | / | / | /
COc1ccc(CN2CCn3nc(C(=O)NC(C)C)cc3C2=O)cc1 | 0.0 | 41.4* | -9.8 | -6.8 | 17.9 | i | -1.5 | 4.3 | 3.41 | 0.71
Cc1cccc(Oc2cc([N+](=O)[O-])cc3c2C(=O)Nc2ccccc2O3)c1 | 20.6 | 8.7 | -211.9 | -2.7 | -7.4 | i | / | / | / | /
CCN1C(=O)/C(=C2/Sc3ccccc3N2CC)SC1=S | / | / | / | / | 40.8 | / | / | / | / | /
CCCCCCc1cc2cc(-c3nnc(-c4ccccc4O)o3)c(=O)oc2cc1O | 79.3 | 48.4* | -1.1 | -13.1 | -16.4 | / | 15.0 | 10.5 | 116* | 111*
COc1cc(C(=O)Nc2ccc(S(=O)(=O)NC(C)C)cc2)cc(OC)c1OC | 81.6* | 1.9 | -2.2 | 1.9 | -1.2 | i | 13.0 | 27.0 | 5.81 | 6.56
CN(C)c1ccc(/C=C2\N=C(c3ccc(Cl)c([N+](=O)[O-])c3)NC2=O)cc1 | 83.4* | 83.0* | / | -1.0 | 45.5 | i | 3.5 | 5.5 | 74.7* | 93.7*
COCCn1c(-c2ccccc2)nc2c(c(=O)c3ccccc3n2C)c1=O | 1.4 | 0.8 | 0.2 | -11.4 | -16.4 | i | / | / | / | /
COc1ccc(CN2C(=O)c3ccccc3C2=O)cc1C(=O)Nc1ccccc1N1CCOCC1 | 38.8 | 43.2* | -6.1 | -8.1 | 12.2 | i | 71.6* | 43.4 | 1.36 | 12.2
O=C(Nc1nc(-c2cccs2)c(-c2cccs2)s1)C1CCCC1 | -0.1 | -0.1 | -37.5 | -0.5 | 11.9 | i | / | / | / | /
O=C1S/C(=C/c2ccc(N3CCOCC3)o2)C(=O)N1Cc1c(F)cccc1Cl | 135.9* | 4.7 | -63.4 | 6.3 | 68.6* | ? | -11.6 | 2.9 | 248* | 49.4*
O=C(NC1CCCCCC1)c1cc(=O)[nH]c2ccc(S(=O)(=O)N3CCOCC3)cc12 | -0.3 | 0.8 | -2.7 | -0.2 | 16.2 | i | / | / | / | /
CCOC(=O)c1c(-c2ccccc2)csc1NC(=O)/C(C#N)=C/c1ccc(O)c(OC)c1 | 123.3* | 65.8* | -51.4 | -10.8 | 2.1 | ? | -30.1 | -39.2 | 284* | 264*
S=c1[nH]nc(-c2ccc3ccccc3n2)n1-c1ccc2ncccc2c1 | 63.5 | 0.4 | -7.3 | -13.6 | 74.2* | i | 6.2 | 10.7 | 31.6* | 20.2
SMILES | ABCG2 block | ABCB1 block | NCF1 inh | PKD1 kinase inh | PHOSPHO1 inh | HSV augment | ABCB1 confirm | ABCG2 confirm | IgMXP3 autofluor | CCRF autofluor
Cc1cccc(-n2c(CNC(=O)c3ccc(S(=O)(=O)N(C)C)cc3)nnc2SCC(=O)Nc2ccc(F)cc2)c1 | 3.6 | 0.3 | -4.0 | 1.7 | -2.4 | i | / | / | / | /
NC(=NC(=O)c1ccccc1)N1CCN(C(c2ccccc2)c2ccccc2)CC1 | / | / | -6.1 | / | 46.4 | i | / | / | / | /
COC(=O)c1c(NC(=O)C2C3CCC(O3)C2C(=O)O)sc2c1CCCCCC2 (stereo not drawn) | 0.8 | 0.1 | 4.8 | -7.1 | -6.2 | i | / | / | / | /
COc1ccc(-c2nn(-c3ccccc3)cc2/C=C/C(=O)N2CCN(c3ccccn3)CC2)cc1 | 32.7 | 48.0* | -10.3 | 0.9 | -24.0 | i | 33.3 | 21.7 | 18.1* | 4.26
CCOc1ccccc1NC(=O)CSc1nc2ccccc2c(=O)n1CC1CCCO1 (stereo not drawn) | / | / | / | / | 31.9 | / | / | / | / | /
CCOCCCNc1nc2c(C)cccn2c(=O)c1/C=C1\SC(=S)N(CC(C)C)C1=O | 141.0* | 48.4* | -34.0 | -9.9 | 55.3 | / | 7.3 | 40.3 | 43.8* | 211*
CC1CC(C)CN(S(=O)(=O)c2ccccc2[N+](=O)[O-])C1 (stereo not drawn) | 1.5 | 0.2 | 1.6 | 5.2 | -6.6 | i | / | / | / | /
O=C(NCc1ccccn1)c1cn(-c2ccccc2)nc1-c1ccc(Cl)cc1 | 82.6* | 2.6 | 1.8 | -11.3 | 9.1 | i | -49.4 | 23.0 | 22.1* | 149*
CCNC(=O)Cn1c(=O)c(=O)n(Cc2ccccc2)c2ccc(Cl)cc21 | 94.9* | 1.1 | -5.9 | 2.4 | 0.3 | i | -3.6 | 3.8 | 2.56 | 27.4*
CCCN1C(=O)/C(=C\C=C2\N(CC)c3ccccc3C2(C)C)SC1=S | 104.0* | 68.2* | -239.5 | 31.0 | 42.9 | ? | -27.1 | 4.8 | 63* | 252*
CCOC(=O)c1cn2nc(-c3ccc(OC)cc3)cc2nc1C1CCN(C(=O)OC(C)(C)C)CC1 | 26.9 | 51.1* | -9.2 | -3.0 | 9.9 | i | 45.0 | 14.6 | 0.41 | -1.19
CCC(C)(C)NC(=O)CN(Cc1ccc(OC)cc1)C(=O)CCC(=O)Nc1nccs1 | / | / | / | / | 32.5 | / | / | / | / | /

Screening data deposited in PubChem BioAssay by several laboratories.
